Where a chain is given by its changes, count along the chain named.
Columns and labels:
Conditions in all cases: stereoisomer not certain
[1] = tested on: T1, A0A140T8K4
T1 sequence (whole entry): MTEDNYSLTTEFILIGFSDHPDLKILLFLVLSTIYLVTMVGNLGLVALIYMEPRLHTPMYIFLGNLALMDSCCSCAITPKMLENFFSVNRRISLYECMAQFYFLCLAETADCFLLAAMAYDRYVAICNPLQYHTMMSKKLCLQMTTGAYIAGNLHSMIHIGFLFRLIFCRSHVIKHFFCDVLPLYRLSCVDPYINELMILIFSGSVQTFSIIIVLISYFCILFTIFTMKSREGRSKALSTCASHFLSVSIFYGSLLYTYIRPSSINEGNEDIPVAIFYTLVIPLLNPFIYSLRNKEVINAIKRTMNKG
Outline: (§1)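 Each entry records the cell line, G-protein, co-transfected protein and tags used. Methods varied with the source, often transient luciferase assays in mammalian cell lines. A receptor–molecule pair is called responsive (active) if the original authors judged its signal statistically different from baseline and non-responsive (inactive) otherwise.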

[2] = tested on: T2, A0A2J8MY22
T2 sequence (whole entry): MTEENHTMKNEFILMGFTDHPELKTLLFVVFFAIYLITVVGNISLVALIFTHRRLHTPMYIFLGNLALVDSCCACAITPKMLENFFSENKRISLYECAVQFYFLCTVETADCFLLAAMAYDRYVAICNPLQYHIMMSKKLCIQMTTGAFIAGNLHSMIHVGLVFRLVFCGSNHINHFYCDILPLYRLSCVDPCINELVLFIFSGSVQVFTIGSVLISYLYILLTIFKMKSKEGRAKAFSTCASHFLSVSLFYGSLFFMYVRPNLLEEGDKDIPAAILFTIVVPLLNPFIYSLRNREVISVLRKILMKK
Outline: as §1

[3] = tested on: T3, A0A2R8ZIW4
T3 sequence (whole entry): T2 sequence (whole entry) with V39I, I280V
Outline: as §1

[4] = tested on: T4, A0A3Q7SVK8
T4 sequence (whole entry): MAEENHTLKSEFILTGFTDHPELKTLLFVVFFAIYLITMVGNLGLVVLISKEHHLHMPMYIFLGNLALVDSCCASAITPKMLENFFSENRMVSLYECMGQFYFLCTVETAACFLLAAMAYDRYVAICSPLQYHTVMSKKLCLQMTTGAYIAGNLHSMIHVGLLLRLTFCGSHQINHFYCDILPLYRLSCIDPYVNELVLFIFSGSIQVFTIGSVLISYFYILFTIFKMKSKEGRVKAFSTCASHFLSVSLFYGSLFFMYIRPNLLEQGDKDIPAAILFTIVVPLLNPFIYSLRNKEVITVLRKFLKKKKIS
Outline: as §1

[5] = tested on: T5, A0A6P3DZI2
T5 sequence (whole entry): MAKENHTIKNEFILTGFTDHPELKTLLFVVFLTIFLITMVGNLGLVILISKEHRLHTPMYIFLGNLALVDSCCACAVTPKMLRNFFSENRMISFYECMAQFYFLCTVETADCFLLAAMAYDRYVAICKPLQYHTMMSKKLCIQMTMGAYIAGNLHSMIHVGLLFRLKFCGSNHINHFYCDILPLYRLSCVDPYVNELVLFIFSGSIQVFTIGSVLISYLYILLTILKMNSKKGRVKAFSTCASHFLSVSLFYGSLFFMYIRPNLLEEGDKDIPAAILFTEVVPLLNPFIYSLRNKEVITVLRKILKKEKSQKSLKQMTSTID
Outline: as §1

[6] = tested on: T6, A0A6P6H1F7
T6 sequence (whole entry): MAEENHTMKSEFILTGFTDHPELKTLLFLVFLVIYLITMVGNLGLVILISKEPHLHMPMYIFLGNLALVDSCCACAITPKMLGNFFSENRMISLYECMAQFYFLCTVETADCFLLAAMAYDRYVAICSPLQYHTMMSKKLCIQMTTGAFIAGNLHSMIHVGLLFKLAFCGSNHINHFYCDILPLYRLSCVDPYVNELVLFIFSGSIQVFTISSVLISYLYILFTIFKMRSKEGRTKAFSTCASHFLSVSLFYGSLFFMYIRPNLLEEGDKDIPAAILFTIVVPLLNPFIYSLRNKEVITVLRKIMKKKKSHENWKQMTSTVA
Outline: as §1

[7] = tested on: A0A2J8KNW9
Outline: as §1

[8] = tested on: A0A2R8ZMP6
Outline: as §1

[9] = tested on: T7, O10A2 H43R H207R K258T
T7 sequence (whole entry): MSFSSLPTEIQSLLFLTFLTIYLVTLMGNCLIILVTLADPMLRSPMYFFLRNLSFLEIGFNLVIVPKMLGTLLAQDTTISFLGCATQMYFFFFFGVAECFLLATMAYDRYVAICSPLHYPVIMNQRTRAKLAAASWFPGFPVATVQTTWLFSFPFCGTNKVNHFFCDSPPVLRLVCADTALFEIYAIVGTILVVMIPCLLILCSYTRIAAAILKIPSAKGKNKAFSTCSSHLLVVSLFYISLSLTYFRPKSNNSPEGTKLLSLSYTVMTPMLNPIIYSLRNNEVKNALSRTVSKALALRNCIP
Outline: as §1

[10] = tested on: T8, O10A3 C8G
T8 sequence (whole entry): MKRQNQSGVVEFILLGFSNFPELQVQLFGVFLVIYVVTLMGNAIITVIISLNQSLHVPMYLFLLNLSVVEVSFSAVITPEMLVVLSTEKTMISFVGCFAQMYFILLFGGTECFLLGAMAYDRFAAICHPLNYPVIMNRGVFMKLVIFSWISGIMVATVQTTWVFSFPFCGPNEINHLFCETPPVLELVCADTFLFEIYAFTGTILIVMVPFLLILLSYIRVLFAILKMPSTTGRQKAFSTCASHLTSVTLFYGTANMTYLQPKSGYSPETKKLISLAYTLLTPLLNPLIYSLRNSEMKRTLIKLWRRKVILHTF
Outline: as §1

[11] = tested on: T9, O10A6
T9 sequence (whole entry): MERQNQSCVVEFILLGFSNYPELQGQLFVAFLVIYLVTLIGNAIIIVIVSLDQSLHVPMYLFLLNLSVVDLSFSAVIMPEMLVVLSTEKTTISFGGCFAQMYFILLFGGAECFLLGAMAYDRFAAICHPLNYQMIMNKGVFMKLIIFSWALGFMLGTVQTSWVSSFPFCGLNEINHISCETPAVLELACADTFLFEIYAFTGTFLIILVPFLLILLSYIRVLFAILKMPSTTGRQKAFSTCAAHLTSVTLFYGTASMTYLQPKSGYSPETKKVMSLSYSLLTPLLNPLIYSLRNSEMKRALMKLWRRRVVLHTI
Outline: as §1

[12] = tested on: T10, O10AD G65C
T10 sequence (whole entry): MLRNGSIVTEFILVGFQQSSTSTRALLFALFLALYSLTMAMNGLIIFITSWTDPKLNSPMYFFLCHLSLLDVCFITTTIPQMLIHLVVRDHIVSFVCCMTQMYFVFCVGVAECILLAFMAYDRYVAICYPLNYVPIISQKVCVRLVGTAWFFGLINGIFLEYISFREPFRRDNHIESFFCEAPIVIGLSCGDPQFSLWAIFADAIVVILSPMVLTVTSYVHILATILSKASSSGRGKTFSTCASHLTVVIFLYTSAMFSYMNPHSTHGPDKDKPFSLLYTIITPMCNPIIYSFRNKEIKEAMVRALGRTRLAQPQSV
Outline: as §1

[13] = tested on: T11, O10D3 V134A R197K
T11 sequence (whole entry): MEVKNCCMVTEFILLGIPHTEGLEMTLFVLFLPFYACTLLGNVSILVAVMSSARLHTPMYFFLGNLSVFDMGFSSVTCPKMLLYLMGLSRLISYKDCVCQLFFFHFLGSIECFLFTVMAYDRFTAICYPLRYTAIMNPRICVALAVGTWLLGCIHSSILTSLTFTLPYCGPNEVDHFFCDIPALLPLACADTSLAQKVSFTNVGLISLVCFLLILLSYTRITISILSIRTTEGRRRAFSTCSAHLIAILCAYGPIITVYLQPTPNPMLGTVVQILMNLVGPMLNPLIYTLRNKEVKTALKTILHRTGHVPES
Outline: as §1

[14] = tested on: T12, O10G4 L24P V195E
T12 sequence (whole entry): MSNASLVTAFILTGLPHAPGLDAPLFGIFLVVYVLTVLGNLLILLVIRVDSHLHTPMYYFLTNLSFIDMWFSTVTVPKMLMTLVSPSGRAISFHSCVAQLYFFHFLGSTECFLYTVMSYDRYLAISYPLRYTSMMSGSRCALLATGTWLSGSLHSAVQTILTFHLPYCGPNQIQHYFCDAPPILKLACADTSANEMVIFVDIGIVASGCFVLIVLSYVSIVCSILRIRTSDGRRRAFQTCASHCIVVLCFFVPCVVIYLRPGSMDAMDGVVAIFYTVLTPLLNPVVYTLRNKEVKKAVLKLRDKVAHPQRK
Outline: as §1

[15] = tested on: T13, O10G7 A18V P19Q G20A
T13 sequence (whole entry): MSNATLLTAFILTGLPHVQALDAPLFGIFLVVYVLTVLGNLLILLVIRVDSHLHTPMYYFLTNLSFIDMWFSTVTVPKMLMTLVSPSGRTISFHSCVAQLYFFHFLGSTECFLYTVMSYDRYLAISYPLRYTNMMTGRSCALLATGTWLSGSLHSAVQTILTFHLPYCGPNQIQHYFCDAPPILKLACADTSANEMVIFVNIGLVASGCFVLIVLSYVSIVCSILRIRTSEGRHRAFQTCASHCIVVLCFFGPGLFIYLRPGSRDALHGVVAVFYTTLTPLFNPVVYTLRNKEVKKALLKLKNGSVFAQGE
Outline: as §1

[16] = tested on: T14, O10G7 I28V
T14 sequence (whole entry): T13 sequence (whole entry) with V18A, Q19P, A20G, I28V
Outline: as §1

[17] = tested on: T15, A0A1L1SVG7
T15 sequence (whole entry): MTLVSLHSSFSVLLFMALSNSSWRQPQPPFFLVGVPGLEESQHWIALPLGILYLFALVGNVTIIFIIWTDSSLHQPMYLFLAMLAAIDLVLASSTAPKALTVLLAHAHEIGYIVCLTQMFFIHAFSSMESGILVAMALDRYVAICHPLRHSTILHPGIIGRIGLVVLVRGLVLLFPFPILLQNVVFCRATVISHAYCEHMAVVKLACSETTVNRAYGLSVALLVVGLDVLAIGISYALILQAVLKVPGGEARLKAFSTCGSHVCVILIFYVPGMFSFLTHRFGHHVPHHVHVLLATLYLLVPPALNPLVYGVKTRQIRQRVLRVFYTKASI
Outline: as §1

[18] = tested on: T16, A0A140T8K0
T16 sequence (whole entry): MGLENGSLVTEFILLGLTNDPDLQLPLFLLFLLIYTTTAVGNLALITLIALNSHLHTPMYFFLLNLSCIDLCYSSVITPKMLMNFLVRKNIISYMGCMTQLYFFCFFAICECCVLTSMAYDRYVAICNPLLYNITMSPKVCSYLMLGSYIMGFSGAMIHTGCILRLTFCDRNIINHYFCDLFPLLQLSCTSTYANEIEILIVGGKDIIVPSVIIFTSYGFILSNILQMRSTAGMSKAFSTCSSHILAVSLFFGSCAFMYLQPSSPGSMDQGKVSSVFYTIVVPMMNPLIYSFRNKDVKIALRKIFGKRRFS
Outline: as §1

Measured: odorant receptor agonist call

CCc1nccnc1OC
inactive: [1] | [5]
active: [2] | [3] | [4] | [6]

CCC(S)C(C)CO (centres undefined)
inactive: [7] | [8]

CCC1OC(C)=C(O)C1=O (centres undefined)
inactive: [9] | [10] | [11] | [12] | [13] | [14] | [15] | [16]

CC(=O)c1cnccn1
inactive: [1] | [5]
active: [2] | [3] | [4] | [6]

CCC(C(=O)O)c1ccccc1 (centres undefined)
inactive: [1] | [17]

CCc1cnc(C)c(C)n1
inactive: [3] | [4] | [5] | [6]
active: [1] | [2]

COc1cnccn1
active: [2] | [3] | [4] | [6]
inactive: [18] | [1] | [5]

CCc1nccnc1CC
active: [2] | [3] | [4] | [6]
inactive: [18] | [1] | [5]

COC1=C(C)OC(C)C1=O (centres undefined)
inactive: [1] | [3] | [4] | [5] | [6]
active: [2]

CC1=NC(C)C(C)S1 (centres undefined)
active: [1] | [2] | [3] | [4] | [5] | [6]
not listed: [7] | [8] | [17] | [18]
inactive: all other assays above
